Assay outcomes as filed in PubChem.
The list is not random: actives were taken first. Their share in the collection is about 3%.
PLCb3 inh: inhibitors of human phospholipase C beta3; inhibition, % at 12.2 µM; AID 720704; Purified PLC-beta3, fluorogenic substrate, fluorescence; Q01970; actives 0.18% (n = 370,000); in the data active means inhibition above about 11%
CendR NRP1 mod: NRP-1/CendR interaction modulation; actives 0.85% (n = 360,000); inhibition, % at 25 µM; O14786; FAM-RPARPAR peptide binding to NRP-1, fluorescence polarization;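 active means inhibition or corrected inhibition above about 18%, plus a signal ratio from 0.5 to 1.5, limit read from the data, passing the limit was not always enough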
DDE Tn6 FP inh: inhibitors of Tn6 peptide binding to human fibrin DD(E) | P02675 | Fibrin DD(E) TRITC-Tn6 fluorescence polarization displacement | actives 0.21% (n = 370,000) | inhibition, % at 8.3 µM;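 active means inhibition above a per-campaign cutoff: mean of compounds within control limits plus 3 SD, cut at about 15% in these data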
KLK7 zymogen act: proKLK7 (human) activation, primary screen; P49862; purified proKLK7, EDANS-DABCYL substrate fluorescence; 100% is mature enzyme control, 0% vehicle; activation, % at 7 µM; actives 0.9% (n = 370,000); AID 652039;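 active means activation above the mean of all tested compounds plus 3 SD, computed per campaign excluding outliers beyond control limits, cut at about 13% in these data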
Target sequence (P49862 whole entry, looked up): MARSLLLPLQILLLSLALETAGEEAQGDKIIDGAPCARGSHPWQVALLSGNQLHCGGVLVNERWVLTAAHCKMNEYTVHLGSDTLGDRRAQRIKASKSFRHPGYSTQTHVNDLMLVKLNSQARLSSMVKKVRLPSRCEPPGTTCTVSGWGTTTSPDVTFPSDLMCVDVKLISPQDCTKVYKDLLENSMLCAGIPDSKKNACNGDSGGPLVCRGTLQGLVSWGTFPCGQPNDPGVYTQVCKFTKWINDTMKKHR
Tn7 DDE FP: inhibitors of Tn7 peptide binding to human fibrin DD(E). inhibition, % at 8.3 µM. FP displacement of FITC-Tn7 peptide from fibrin DD(E); 0% = median of compound wells per plate. actives 0.13% (n = 370,000);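 active means inhibition above the mean of compounds falling within the control limits plus 3 SD of them, cut at about 14% in these data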
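Also added: labelled Tn7 tracer, 0.1 µM; Assay system: human fibrin DD(E) protein; Amount: 2 µM fibrin DD(E); Schedule: 10 min compound pre-incubation, 3 h probe incubation at room temperature; Repeats: one replicate per compound; Read-out basis: percent inhibition; Measured by: fluorescence polarization of the labelled Tn7 tracer.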
PLC-gamma1 inh: blocks human PLC-gamma1 enzyme activity; purified PLC-gamma1, fluorogenic substrate, fluorescence; P19174; inhibition, % at 12.2 µM; actives 0.84% (n = 370,000); in the data active means inhibition above about 9.5%
KLK7 act conf: confirmation of human kallikrein-7 zymogen activators. shares compounds with KLK7 zymogen act. purified proKLK7, EDANS-DABCYL substrate fluorescence; scaled: vehicle 0, mature enzyme 100. activation, % at 7 µM. actives 68% (n = 3,200). AID 686949;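 active means activation, as change over the incubation, above the mean of all tested compounds plus 3 SD, cut at about 13% in these data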
EDANS-DABCYL int: fluorescence interference counter-screen for KLK7 activators | AID 686952 | shares compounds with KLK7 zymogen act | actives 80% (n = 3,200) | activation, % at 7 µM | EDANS-DABCYL substrate fluorescence interference, no enzyme, 4 h; solvent 0%, active enzyme control 100%;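 active means activation above the all-compound mean plus 3 SD, ignoring values outside control-based bounds, cut at about 4.8% in these data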;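 further: value is the 4 h activation minus the activation read at time zero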
K7 EDANS ctr: counter-screen for kallikrein-7 activators: EDANS-DABCYL interference, dose response. shares compounds with KLK7 zymogen act. EDANS-DABCYL peptide fluorescence interference, no enzyme. EC50, µM. actives 20% (n = 250). AID 720493;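 active means compounds that raise the fluorescence signal in this interference counterscreen, with EC50 at or below 10 µM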;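 further: intact quenched peptide substrate alone read at 355 nm excitation and 520 nm emission; signal is fluorescence gain from T0 to T4 after four hours at room temperature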
Each line names hits and unclear results; the compound was inactive in the other large screens (follow-up assays come after a bar, where shown).

CCCCNS(=O)(=O)/C=C/c1cc2c(cc1CNC(=O)OC(C)(C)C)OCO2	none (no result: CendR NRP1 mod)
O=C(Oc1ccc2ccc(=O)oc2c1)c1ccco1	KLK7 zymogen act 179.6 | KLK7 act conf 705.4 | EDANS-DABCYL int 729.3
CC(Nc1oc(-c2ccco2)nc1C#N)c1ccccc1 (configuration not stated)	none
COC(=O)[C@]12C[C@H](CC(=O)N3CCSCC3)C(=O)N(Cc3cccc4ccccc34)C1=C[C@H](COCc1ccccc1)O[C@@H]2C	none (no result: CendR NRP1 mod)
CCN(CC)C(=O)CC[C@H]1CC[C@]2(CCCN(C(=O)c3ccccc3)C2)O1	none (no result: CendR NRP1 mod)
COc1ccc(CC(=O)N2CCc3cc(OC)c(OC)cc3C2O)cc1OC (configuration not stated)	KLK7 zymogen act 14 | KLK7 act conf inactive | EDANS-DABCYL int 4.1
Cc1c(CCC(=O)NCCCN2CCCC2=O)c(=O)oc2c(C)c(O)ccc12	KLK7 zymogen act 79 | KLK7 act conf 63 | EDANS-DABCYL int 77
O=C(COCc1ccccc1)N1CC[C@H]2[C@H](CCCN2Cc2ccccc2)C1	none (no result: CendR NRP1 mod)
Cc1c(Cc2ccccc2)c(=O)oc2c(CN(C)C)c(O)c(Cl)cc12	KLK7 zymogen act 48.4 | KLK7 act conf 67.9 | EDANS-DABCYL int 67.3
Cc1cccn2c(=O)c3cc(C(=O)NC4CCCC4)c(=N)n(CC4CCCO4)c3nc12 (configuration not stated)	KLK7 zymogen act 81 | KLK7 act conf inactive | EDANS-DABCYL int inactive
CCOC(=O)c1[nH]c2ccc(Br)cc2c1NC(=O)CCN1CCC(C)CC1	none
Cc1c(CCC(=O)NCCCN2CCCC2=O)c(=O)oc2cc(O)ccc12	KLK7 zymogen act 73 | KLK7 act conf 65 | EDANS-DABCYL int 84
O=C(c1ccco1)N1CCN(C23CC4CC(CC(C4)C2)C3)CC1	none
COc1ccc(C(C[N+](=O)[O-])c2c(C)cc3ccccn23)cc1 (configuration not stated)	none
COc1cc2cc(Oc3ccc4ccc(=O)oc4c3)c(=O)oc2cc1O	KLK7 zymogen act 37.3 | KLK7 act conf 36.4 | EDANS-DABCYL int 39.8
OC1CN=C2CCCc3c2n(c2ccc(Cl)cc32)C1 (configuration not stated)	KLK7 zymogen act 17 | KLK7 act conf inactive | EDANS-DABCYL int inactive
CCOCCCn1c(=NC(=O)c2ccco2)c(C(=O)OCC)cc2c(=O)n3cccc(C)c3nc21	KLK7 zymogen act 39.1 | KLK7 act conf 23.1 | EDANS-DABCYL int 9.2 | K7 EDANS ctr inactive
O=c1cc(C(F)F)oc2c1ccc1ccccc12	KLK7 zymogen act 17.3 | KLK7 act conf 17.6 | EDANS-DABCYL int 19.5
O=[N+]([O-])c1cccc(OCCCN2CCC(C(O)(c3ccccc3)c3ccccc3)CC2)c1	none (no result: CendR NRP1 mod)
Cc1ccc(CN2CCCCC(NC(=O)c3ccccc3)C2=O)cc1 (configuration not stated)	none (no result: CendR NRP1 mod)
N=c1c(S(=O)(=O)c2ccc(Br)cc2)cc2c(=O)n3ccccc3nc2n1CCN1CCOCC1	none
CCN1CCCCC(NC(=O)c2ccccc2OC)C1=O (configuration not stated)	none (no result: CendR NRP1 mod)
O=c1cc(CN2CCOCC2)c2cc(Cl)c(O)cc2o1	KLK7 zymogen act 54.1 | KLK7 act conf 62.7 | EDANS-DABCYL int 76.9
C#CCNC(=O)C[C@H]1C[C@@]2(C(=O)OC)C(=C[C@H](COCc3ccccc3)O[C@@H]2C)N(Cc2cccc3ccccc23)C1=O	none (no result: CendR NRP1 mod)
